XiGFP reactiv: reactivates the inactive X chromosome in mouse fibroblasts; 0.055% of 360,000 active; activation, % at 7.58 µM; XiGFP mouse fibroblasts, % GFP-positive cells imaging, 3 d; cells co-treated with 5-aza-dC sensitizer; scaled so ellipticine positive control = 100%;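 active = mean normalized replicate activation at least 10% and every replicate at or above 10%; inconclusive = only one of the two criteria met; inactive = mean below 10% and not all replicates reach 10%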
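System: XiGFP fibroblasts, SV40-immortalized. Medium: DMEM plus 5-aza-dC sensitizer. Doses: single point. Timing: 3 d treatment, 15 min room-temperature fixation. Control set: ellipticine 6 µM.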
CaV13 FRET inh: Primary screen for inhibitors of IQ motif and Ca2+-dependent inactivation inhibitor domain binding in CACNA1D, Förster resonance energy transfer in living cells, …. HEK cells, CFP/YFP FRET ICDI-IQ, plate reader, 10 min; percent FRET-ratio fall versus neutral wells. inhibition, % at 12.3 µM. 0.098% of 340,000 active;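 active = mean replicate inhibition of at least 30% and at least 1% of replicates passing that level; inconclusive = only one of the two criteria is met; inactive = neither criterion is met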
LGR2 inh: inhibitors of bursicon-induced Drosophila LGR2 receptor cAMP signaling. HEK293 LGR2, CRE-luciferase, bursicon-stimulated, 4 h. inhibition, % at 9.99 µM. 0.35% of 380,000 active;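 active = drop in luminescence signal, shown as inhibition above about 50% in the replicate tests, limit read from the data, passing the limit was not always enough; inconclusive = probably only some replicates passing the limit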;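 also: agonist challenge used bursicon conditioned medium at about half maximal strength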
TROY signal inh: TROY signaling inhibition; Q293 LMP1-TROYcd NF-kB luciferase reporter, 4 h; inhibition, % at 10 µM; 0.98% of 360,000 active; AID 1347056;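 active = compounds whose plate-normalised and pattern-corrected inhibition of the luciferase reporter signal at the single screening dose is 50% or more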
TWEAK Fn14 block: inhibitors of TWEAK-Fn14 interaction signaling. TWEAK-stimulated Fn14 reporter cells, luciferase luminescence, 8 h. inhibition, % at 10 µM. 2% of 360,000 active; in the data active = inhibition above about 50%
Large screens that a line does not name were inactive. An excerpt weighted towards active compounds, which were near 2% of everything screened.

Nc1ncc(Br)cc1S(=O)(=O)Nc1cc(C(F)(F)F)cc(C(F)(F)F)c1	LGR2 inh inconclusive, TROY signal inh 56
CCC(=O)N1C[C@H](C)[C@@H](OC)CN(C)C(=O)c2cc(NC(=O)c3cc(C)on3)ccc2OC[C@@H]1C	none (no result: CaV13 FRET inh, TROY signal inh, TWEAK Fn14 block)
CCc1nnc(NC(=O)CSc2nnc(-c3ccc(S(=O)(=O)N(CC)CC)cc3)n2CC)s1	TWEAK Fn14 block 83 (no result: XiGFP reactiv)
CC(=O)c1cn(CCOc2cc(C)ccc2C)c2ccccc12	TWEAK Fn14 block 100
Cc1cccnc1Nc1nc(-c2ccccc2)cs1	none
c1ccc2[nH]c(CSc3nnc(-c4ccncc4)o3)nc2c1	TWEAK Fn14 block 58 (no result: XiGFP reactiv, CaV13 FRET inh, LGR2 inh, TROY signal inh)
C[C@@H]1CN([C@@H](C)CO)C(=O)c2cccc(NC(=O)Nc3ccc(F)cc3)c2O[C@H]1CN(C)S(=O)(=O)c1cn(C)cn1	none (no result: CaV13 FRET inh, TROY signal inh, TWEAK Fn14 block)
Nc1nc(N)nc(-c2ccc(Cl)c(Cl)c2)n1	TWEAK Fn14 block 60.1
N/C(=N\OC(=O)c1cc(Cl)ccc1Cl)c1ccccn1	TWEAK Fn14 block 75
C[C@H]1CN([C@@H](C)CO)C(=O)c2cc(-c3cncnc3)cnc2O[C@H]1CN(C)C(=O)c1cccc(F)c1	none (no result: CaV13 FRET inh, TROY signal inh, TWEAK Fn14 block)
C[C@H]1CN([C@@H](C)CO)C(=O)Cc2cc(NS(=O)(=O)c3ccc(F)cc3)ccc2O[C@@H]1CN(C)Cc1ccc(Oc2ccccc2)cc1	none (no result: CaV13 FRET inh, TROY signal inh, TWEAK Fn14 block)
C[C@@H]1CN([C@@H](C)CO)C(=O)c2cc(NC(=O)CCC(F)(F)F)ccc2O[C@H]1CN(C)C(=O)Nc1ccc(C(F)(F)F)cc1	none (no result: CaV13 FRET inh, TROY signal inh, TWEAK Fn14 block)
COCC(=O)N1CC2(CCN(Cc3cncnc3)CC2)c2c(n(C)c3cc(OC)ccc23)[C@H]1CO	none (no result: CaV13 FRET inh, TROY signal inh, TWEAK Fn14 block)
COc1ccc(C=CC(=O)c2ccc([N+](=O)[O-])cc2)cc1	none
c1ccn2cc(-c3ccc4c(c3)OCCO4)nc2c1	LGR2 inh 91, TWEAK Fn14 block 78
O=C(c1cc(-c2ccc3c(c2)OCO3)on1)N1CCN(c2ccccc2)CC1	TROY signal inh 65.0 (no result: XiGFP reactiv)
CCOc1ccccc1CNS(=O)(=O)c1ccc(-c2cnc(C3CC3)o2)cc1	TROY signal inh 56.3
CCOC(=O)/C=C(\C)Sc1cc(=O)oc2ccccc12	TWEAK Fn14 block 57 (no result: XiGFP reactiv, LGR2 inh)
CC(C)(C)c1ccc(C(=O)NCCOc2ccccc2)cc1	LGR2 inh 62.1, TROY signal inh 79.5, TWEAK Fn14 block 88.7
COc1cc(C(=O)O/N=C(\N)c2ccccn2)cc(OC)c1OC	none
Oc1c(Br)cc(Br)cc1C=Nc1ccc2c(c1)OCO2	none
C(=N\Nc1nc2ccccc2[nH]1)/c1ccncc1	TROY signal inh 58.8
CC(C)c1ccc(OCC(=O)NN2C(=O)c3ccccc3C2=O)c(Br)c1	TWEAK Fn14 block 69
COc1ccc(OC)c(N/C(C)=C/C(=O)c2ccccc2)c1	none
C[C@@H]1CN([C@@H](C)CO)C(=O)c2cc(NC(=O)Nc3ccc(F)cc3)ccc2O[C@@H]1CN(C)CC1CCCCC1	none (no result: CaV13 FRET inh, TROY signal inh, TWEAK Fn14 block)
C(=N\NC1=Nc2cccc3cccc1c23)/c1ccccn1	TWEAK Fn14 block 63
O=C(NCc1cccnc1)/C(=C\c1ccc(-c2ccc(Br)cc2)o1)S(=O)(=O)c1ccccc1	LGR2 inh 102, TROY signal inh 83, TWEAK Fn14 block 100
O=C(NCc1cccnc1)/C(=C/c1ccc(-c2ccc(Cl)cc2)o1)S(=O)(=O)c1ccccc1	LGR2 inh 99, TROY signal inh 76, TWEAK Fn14 block 100 (no result: XiGFP reactiv)
O=C(NCCc1ccccc1)c1ccc([N+](=O)[O-])cc1	TWEAK Fn14 block 57.9 (no result: XiGFP reactiv, LGR2 inh)
O=C(O)/C=C/C(=O)Nc1ccccc1C(=O)OCC(=O)c1ccc2c(c1)OCCO2	TROY signal inh 53
CCc1cc2c(SCC(=O)Nc3ccc(NC(C)=O)cc3)ncnc2s1	none
COc1cccc(CN(C)C(=O)c2cccc(NC(=O)CC3SC(N4CCCCC4)=NC3=O)c2)c1OC (configuration not stated)	none
C[C@H]1CN([C@@H](C)CO)S(=O)(=O)c2ccc(/C=C/c3ccccc3)cc2O[C@H]1CN(C)C(=O)c1ccncc1	none (no result: CaV13 FRET inh, TROY signal inh, TWEAK Fn14 block)
Oc1ccc(Cl)cc1Nc1nc(NCC2CCCO2)c2ccccc2n1 (configuration not stated)	TROY signal inh 51, TWEAK Fn14 block 72
O=C(Nc1nc(-c2cccs2)c(C(=O)C(F)(F)F)s1)c1ccccc1	TROY signal inh 60, TWEAK Fn14 block 56
S=C(NCCSCc1ccc(Cl)cc1Cl)Nc1ccccc1	none (no result: XiGFP reactiv, LGR2 inh)
CN1[C@@H]2c3cccc(=O)n3C[C@@H]2[C@@H](CO)[C@@H]1C(=O)NCC1CCCCC1	none (no result: CaV13 FRET inh, TROY signal inh, TWEAK Fn14 block)
N/C(=N\OC(=O)COc1ccc(Cl)cc1Cl)c1ccccn1	LGR2 inh inconclusive, TWEAK Fn14 block 56
O=C(Cc1ccccc1)N1C[C@@H]2[C@H](c3ccccc31)[C@H](CO)N2C(=O)Cc1ccccc1	none (no result: CaV13 FRET inh, TROY signal inh, TWEAK Fn14 block)
C[C@@H]1COCn2nncc2CC[C@H](Cc2ccc(-c3ccccc3)cc2)C(=O)N1	none (no result: CaV13 FRET inh, LGR2 inh, TROY signal inh, TWEAK Fn14 block)
C[C@@H]1CN([C@H](C)CO)C(=O)c2cc(C#CC3CC3)cnc2O[C@H]1CN(C)C(=O)c1ccc(F)cc1	none (no result: CaV13 FRET inh, TROY signal inh, TWEAK Fn14 block)
C[C@H]1CN(C)C(=O)Cc2cc(N(C)C)ccc2O[C@@H]1CN(C)S(C)(=O)=O	none (no result: CaV13 FRET inh, LGR2 inh, TROY signal inh, TWEAK Fn14 block)
S=C(Nc1ccc(N2CCOCC2)cc1)Nc1ccc2nc(-c3ccco3)c(-c3ccco3)nc2c1	TWEAK Fn14 block 72 (no result: XiGFP reactiv, LGR2 inh)
CC(C)NC(=O)N(C)C[C@@H]1Oc2ccc(NC(=O)Nc3ccccc3)cc2C(=O)N([C@@H](C)CO)C[C@H]1C	none (no result: CaV13 FRET inh, TROY signal inh, TWEAK Fn14 block)
CC(=O)NC[C@H]1[C@H](c2ccc(C3=CCCC3)cc2)[C@@H](CO)N1Cc1cccnc1	none (no result: CaV13 FRET inh, TROY signal inh, TWEAK Fn14 block)
C=CCNC(=O)c1cc(-c2ccncc2)nc2c(C)cc(C)cc12	TROY signal inh 84
CC(=O)c1c(C)[nH]c(C(=O)OCC(=O)Nc2cccc(S(=O)(=O)N3CCCC3)c2)c1C	TWEAK Fn14 block 65
C(=N\Nc1nc2ccccc2s1)/c1ccc2c(c1)OCO2	none (no result: LGR2 inh)
Clc1cccc(Cc2c(-c3cccc(Cl)c3)nc3c4ccccc4ccn23)c1	none
C[C@H]1CN([C@@H](C)CO)S(=O)(=O)c2ccc(-c3ccc(F)cc3)cc2O[C@@H]1CN(C)C(=O)C1CC1	none (no result: CaV13 FRET inh, TROY signal inh, TWEAK Fn14 block)
Oc1ccc(Nc2nc(NCC3CCCO3)c3ccccc3n2)cc1 (configuration not stated)	none (no result: XiGFP reactiv, LGR2 inh)
CC(C)(C)c1ccc(C(=O)NCCOc2ccccc2F)cc1	LGR2 inh 67.2, TROY signal inh 75.0, TWEAK Fn14 block 94.6
CCOc1ccc(CCNC(=O)c2ccc(C)c(NC3=NC4CS(=O)(=O)CC4S3)c2)cc1 (configuration not stated)	none

Bioassay records: PubChem, several laboratories
